Laboratory results: ChEMBL document CHEMBL4732112, “Synthesis and in vitro evaluation of novel spiroketopyrazoles as acetyl-CoA carboxylase inhibitors and potential antitumor agents” (Eur J Med Chem, 2021)

Columns and labels:
HepG2 [1] = test: Cell cycle arrest in human HepG2 cells assessed as accumulation at G0/G1 phase at 5 uM measured after 48 hrs by propidium iodide staining based flow cytometry (reference value: 56.24%); format: functional
A549 = test: Antiproliferative activity against human A549 cells assessed as cell growth inhibition at 10 uM after 72 hrs by MTT assay relative to control; format: functional; settings: read-out: GI
Procedure, shortened: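 Cells were DMEM/10% FBS cultures at 37 °C, 5% CO2, seeded at 3×10^3 per well and exposed for 72 h after 24 h attachment. Read-out was MTT with formazan in DMSO and absorbance at 550 nm, expressed as inhibition rate versus control.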

HepG2 [2] = test: Antiproliferative activity against human HepG2 cells assessed as combination index at 0.0875 uM measured after 72 hrs in presence of 0.175 uM doxorubicin by MTT assay; format: functional
HepG2 [3] = test: Cell cycle arrest in human HepG2 cells assessed as accumulation at G0/G1 phase at 1 uM measured after 48 hrs by propidium iodide staining based flow cytometry (reference value: 56.24%); format: functional
MDA-MB-231 = test: Antiproliferative activity against human MDA-MB-231 cells assessed as cell growth inhibition after 72 hrs by MTT assay; format: functional, cell-based; settings: MDA-MB-231, 72 h
Procedure, shortened: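 HepG2, A549 or MDA-MB-231 cells grown in DMEM with 10% FBS and penicillin/streptomycin at 37 °C, 5% CO2. Seeded at 3×10^3 per well, left 24 h, then exposed to a range of concentrations for 72 h. MTT added for 4 h, formazan dissolved in DMSO, absorbance read at 550 nm. Mean ± SD, n=3.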

HepG2 [4] = test: Cell cycle arrest in human HepG2 cells assessed as reduction in cyclin D1 expression at 10 uM measured after 48 hrs by Western blot analysis relative to control; format: functional; design: scale not given: the % may be the effect or the level left
Procedure, shortened: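 HepG2 cells treated for 48 h and lysed. Lysates cleared at 12000 rpm for 15 min and protein measured by BCA. Run on SDS-PAGE, transferred to PVDF, blocked in 5% BSA, primary antibody at 4 °C overnight, then DyLight 800 secondary. Infrared imaging and densitometry against β-actin. Mean ± SD, n=3.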

HepG2 [5] = test: Antiproliferative activity against human HepG2 cells assessed as cell viability at 0.5 uM measured after 5 days by MTT assay relative to control; format: functional; settings: HepG2, 120 h, time 5 day, read-out: Activity
Procedure, shortened: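 HepG2 treated with 0.5 μM plus 0, 10 or 25 μM palmitate for 1, 3 and 5 days. Palmitate was complexed with 5% fatty-acid-free BSA from a 5 mM solution, then diluted in serum-free DMEM to final concentration. Viability (% control) by MTT. Mean ± SD, n=3.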

Acetyl-CoA carboxylase 1 [6] = target: T1, Acetyl-CoA carboxylase 1 (Homo sapiens, UniProt Q13085); test: Inhibition of ACC1 in human HepG2 cells assessed as reduction in intracellular malonyl-CoA level measured after 48 hrs by ELISA; format: cell-based; settings: dose 1-10 µM
Procedure, shortened: (§1)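 HepG2 cells plated and exposed to the compound at several concentrations for 48 h. Cells washed with PBS, lysed in 1% Triton X-100 and spun 12000 rpm, 4 °C, 15 min. Malonyl-CoA measured by ELISA kit and triglyceride by GPO-POP kit, each normalised to BCA protein. Reported relative to control, mean ± SD, n=3.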

Acetyl-CoA carboxylase 1 [7] = target: T1, Acetyl-CoA carboxylase 1; test: Inhibition of ACC1 in human HepG2 cells assessed as reduction in intracellular malonyl-CoA level at 10 uM measured after 48 hrs by ELISA relative to control; format: cell-based; procedure, shortened: as §1

CC(C)(C)n1cc2c(n1)C(=O)CC1(CCN(C(=O)c3cc(-c4ccncc4)nc4ccccc34)CC1)O2
Activity (HepG2 [1]): 78.83% | inhibition of growth at 10 µM (A549): 79.3% | CI (HepG2 [2]): 0.713 | Activity (HepG2 [3]): 67.68% | IC50 (MDA-MB-231): 1.65 µM | Activity (HepG2 [4]): 43.92% | viability at 0.5 µM (HepG2 [5]): 33.1% | inhibition (Acetyl-CoA carboxylase 1 [6]): Dose-dependent effect | inhibition (Acetyl-CoA carboxylase 1 [7]): 31.4%
